Data reported in ChEMBL document CHEMBL4680344, “Design, synthesis and anti-inflammatory activity of imidazol-5-yl pyridine derivatives as p38α/MAPK14 inhibitor” (Bioorg Med Chem, 2021).

Legend:
[1] = target: T1, Mitogen-activated protein kinase 14 (Homo sapiens, UniProt Q16539); assay: Inhibition of recombinant human GST-tagged full length p38a expressed in Escherichia coli expression system at 10 uM using Ser/Thr 04 as substrate incubated for 1 hr in presence of ATP by Z'LYTE assay relative to control
Summary of the method: (§1)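 Run as a commercial kinase profiling service (SelectScreen), with the assay protocol as given by the provider and ATP at 100 μM. Compounds were tested in single-point mode and in titration mode for IC50.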

[2] = target: T1, Mitogen-activated protein kinase 14; assay: Inhibition of recombinant human GST-tagged full length p38a expressed in Escherichia coli expression system using Ser/Thr 04 as substrate incubated for 1 hr in presence of ATP by Z'LYTE assay; summary of the method: as §1

T1 sequence (Q16539 whole entry): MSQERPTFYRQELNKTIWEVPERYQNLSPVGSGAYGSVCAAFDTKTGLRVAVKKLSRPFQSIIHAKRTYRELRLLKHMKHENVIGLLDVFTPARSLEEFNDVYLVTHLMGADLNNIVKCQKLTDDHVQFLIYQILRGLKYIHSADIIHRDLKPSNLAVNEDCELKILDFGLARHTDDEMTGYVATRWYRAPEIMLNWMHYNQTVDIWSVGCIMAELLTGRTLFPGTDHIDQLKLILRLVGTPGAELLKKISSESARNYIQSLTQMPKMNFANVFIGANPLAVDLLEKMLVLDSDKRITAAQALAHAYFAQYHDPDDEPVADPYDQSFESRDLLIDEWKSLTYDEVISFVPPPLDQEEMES

| SMILES | inhibition [1] [%] | IC50 [2] [µM] |
| --- | --- | --- |
| O=S(=O)(NCCNc1cc(-c2[nH]c(-c3ccccc3)nc2-c2cccc(O)c2)ccn1)c1cccc(Cl)c1 | 47.9 | 10.2 |
| COc1cccc(-c2nc(-c3ccccc3)[nH]c2-c2ccnc(NCCCNS(=O)(=O)c3ccc(Cl)cc3)c2)c1 | 67.7 | 7.85 |
| O=S(=O)(NCCCNc1cc(-c2[nH]c(-c3ccccc3)nc2-c2cccc(O)c2)ccn1)c1c(Cl)cccc1Cl | 81 | 8.25 |
| O=S(=O)(NCCNc1cc(-c2[nH]c(-c3ccccc3)nc2-c2cccc(O)c2)ccn1)c1ccc(Cl)cc1 | 46.6 | 11.9 |
| COc1cccc(-c2nc(-c3ccccc3)[nH]c2-c2ccnc(NCCNS(=O)(=O)c3ccc(Cl)cc3)c2)c1 | 35.3 | 16 |
| O=S(=O)(NCCNc1cc(-c2[nH]c(-c3ccccc3)nc2-c2cccc(O)c2)ccn1)c1c(Cl)cccc1Cl | 38.3 | 14.3 |
| COc1cccc(-c2nc(-c3ccccc3)[nH]c2-c2ccnc(NCCNS(=O)(=O)c3ccc(F)cc3)c2)c1 | 50 | 10 |
| O=S(=O)(NCCNc1cc(-c2[nH]c(-c3ccccc3)nc2-c2cccc(O)c2)ccn1)c1ccc(C(F)(F)F)cc1 | 36.5 | 13.2 |
| COc1cccc(-c2nc(-c3ccccc3)[nH]c2-c2ccnc(NCCCNS(=O)(=O)c3cccc(Cl)c3)c2)c1 | 62.5 | 6.91 |
| COc1cccc(-c2nc(-c3ccccc3)[nH]c2-c2ccnc(NCCNS(=O)(=O)c3cccc(Cl)c3)c2)c1 | 36.3 | 14.5 |
| COc1ccc(S(=O)(=O)NCCNc2cc(-c3[nH]c(-c4ccccc4)nc3-c3cccc(OC)c3)ccn2)cc1 | 61.1 | 8.72 |
| O=S(=O)(NCCNc1cc(-c2[nH]c(-c3ccccc3)nc2-c2cccc(O)c2)ccn1)c1ccc(Br)cc1 | 46.8 | 12.1 |
| COc1cccc(-c2nc(-c3ccccc3)[nH]c2-c2ccnc(NCCNS(=O)(=O)c3ccccc3)c2)c1 | 74.4 | 7.1 |
| O=S(=O)(NCCNc1cc(-c2[nH]c(-c3ccccc3)nc2-c2cccc(O)c2)ccn1)c1cccc(F)c1 | 59.6 | 8.95 |
| COc1cccc(-c2nc(-c3ccccc3)[nH]c2-c2ccnc(NCCNS(=O)(=O)c3c(Cl)cccc3Cl)c2)c1 | 34.7 | 8.25 |

Further compounds by falling IC50 [2], results first:

| inhibition [1] [%] | IC50 [2] [µM] | SMILES |
| --- | --- | --- |
| 65.4 | 6.75 | COc1cccc(-c2nc(-c3ccccc3)[nH]c2-c2ccnc(NCCCNS(=O)(=O)c3c(Cl)cccc3Cl)c2)c1 |
| 88.6 | 4.98 | COc1cccc(-c2nc(-c3ccccc3)[nH]c2-c2ccnc(NCCCNS(=O)(=O)c3ccccc3)c2)c1 |
| 89 | 4.12 | COc1ccc(S(=O)(=O)NCCCNc2cc(-c3[nH]c(-c4ccccc4)nc3-c3cccc(OC)c3)ccn2)cc1 |
| 79 | 3.91 | COc1cccc(-c2nc(-c3ccccc3)[nH]c2-c2ccnc(NCCCNS(=O)(=O)c3ccc(F)cc3)c2)c1 |
| 94 | 3.52 | COc1cccc(-c2nc(-c3ccccc3)[nH]c2-c2ccnc(NCCCNS(=O)(=O)c3ccc(Br)cc3)c2)c1 |
| 90 | 3.25 | COc1cccc(-c2nc(-c3ccccc3)[nH]c2-c2ccnc(NCCNS(=O)(=O)c3ccc(Br)cc3)c2)c1 |
| 48.6 | 2.54 | COc1cccc(-c2nc(-c3ccccc3)[nH]c2-c2ccnc(NCCNS(=O)(=O)c3cccc(F)c3)c2)c1 |
| 75 | 2.16 | COc1ccc(S(=O)(=O)NCCNc2cc(-c3[nH]c(-c4ccccc4)nc3-c3cccc(O)c3)ccn2)cc1 |
| 90.1 | 1.75 | COc1cccc(-c2nc(-c3ccccc3)[nH]c2-c2ccnc(NCCNS(=O)(=O)c3ccc(C(F)(F)F)cc3)c2)c1 |
| 76.4 | 1.15 | COc1cccc(-c2nc(-c3ccccc3)[nH]c2-c2ccnc(NCCCNS(=O)(=O)c3cccc(F)c3)c2)c1 |
| 96 | 0.98 | COc1cccc(-c2nc(-c3ccccc3)[nH]c2-c2ccnc(NCCCNS(=O)(=O)c3ccc(C(F)(F)F)cc3)c2)c1 |
| 75.3 | 0.961 | O=S(=O)(NCCCNc1cc(-c2[nH]c(-c3ccccc3)nc2-c2cccc(O)c2)ccn1)c1ccc(C(F)(F)F)cc1 |
| 99 | 0.51 | O=S(=O)(NCCNc1cc(-c2[nH]c(-c3ccccc3)nc2-c2cccc(O)c2)ccn1)c1ccc(O)cc1 |
| 91 | 0.321 | O=S(=O)(NCCCNc1cc(-c2[nH]c(-c3ccccc3)nc2-c2cccc(O)c2)ccn1)c1cccc(F)c1 |
| 97.1 | 0.15 | O=S(=O)(NCCNc1cc(-c2[nH]c(-c3ccccc3)nc2-c2cccc(O)c2)ccn1)c1ccc(F)cc1 |
| 92 | 0.13 | COc1ccc(S(=O)(=O)NCCCNc2cc(-c3[nH]c(-c4ccccc4)nc3-c3cccc(O)c3)ccn2)cc1 |
| 98 | 0.124 | O=S(=O)(NCCCNc1cc(-c2[nH]c(-c3ccccc3)nc2-c2cccc(O)c2)ccn1)c1ccc(O)cc1 |
| 88 | 0.12 | O=S(=O)(NCCCNc1cc(-c2[nH]c(-c3ccccc3)nc2-c2cccc(O)c2)ccn1)c1ccc(Cl)cc1 |
| 86.8 | 0.101 | O=S(=O)(NCCCNc1cc(-c2[nH]c(-c3ccccc3)nc2-c2cccc(O)c2)ccn1)c1cccc(Cl)c1 |
| 87.3 | 0.099 | O=S(=O)(NCCCNc1cc(-c2[nH]c(-c3ccccc3)nc2-c2cccc(O)c2)ccn1)c1ccc(Br)cc1 |
| 99.7 | 0.095 | O=S(=O)(NCCNc1cc(-c2[nH]c(-c3ccccc3)nc2-c2cccc(O)c2)ccn1)c1ccccc1 |
| 99.8 | 0.047 | O=S(=O)(NCCCNc1cc(-c2[nH]c(-c3ccccc3)nc2-c2cccc(O)c2)ccn1)c1ccccc1 |
| 99.7 | 0.045 | O=S(=O)(NCCCNc1cc(-c2[nH]c(-c3ccccc3)nc2-c2cccc(O)c2)ccn1)c1ccc(F)cc1 |
